# Active and inactive are the calls of the source. The calls are words filed in the database; no cut-off is given here.
# Key:
# [1] = biological target: Proto-oncogene tyrosine-protein kinase receptor Ret (Homo sapiens, UniProt P07949); experiment: Inhibition of recombinant RET active protein by immunoblotting
# NIH3T3 [2] = experiment: Antiproliferative activity against mouse NIH3T3 cells expressing RET C634R mutant associated with MEN2A syndrome after 72 hrs; conditions: NIH3T3, 72 h
# NIH3T3 [3] = experiment: Antiproliferative activity against mouse NIH3T3 cells after 72 hrs; conditions: NIH3T3, 72 h
# NIH3T3 [4] = experiment: Antiproliferative activity against mouse NIH3T3 cells transfected with H-RAS oncogene after 72 hrs; conditions: NIH3T3, 72 h
# NIH3T3 [5] = experiment: Inhibition of RET oncoprotein expression in mouse NIH3T3 cells transfected with RET C634R mutant associated with MEN2A syndrome at 2.5 to 10 uM after 24 hrs by Western blot; assay type: functional, cell-based
# In short: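 NIH3T3MEN2A cells were exposed to compound or to DMSO vehicle for 24 h. Whole-cell lysates were Western blotted with anti-Ret (H300) and anti-phospho-Ret (Y1062) antibodies. Actin served as the loading control, and a lysate of untreated parental NIH3T3 cells was run alongside.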
# Chain of Proto-oncogene tyrosine-protein kinase receptor Ret (P07949 whole entry): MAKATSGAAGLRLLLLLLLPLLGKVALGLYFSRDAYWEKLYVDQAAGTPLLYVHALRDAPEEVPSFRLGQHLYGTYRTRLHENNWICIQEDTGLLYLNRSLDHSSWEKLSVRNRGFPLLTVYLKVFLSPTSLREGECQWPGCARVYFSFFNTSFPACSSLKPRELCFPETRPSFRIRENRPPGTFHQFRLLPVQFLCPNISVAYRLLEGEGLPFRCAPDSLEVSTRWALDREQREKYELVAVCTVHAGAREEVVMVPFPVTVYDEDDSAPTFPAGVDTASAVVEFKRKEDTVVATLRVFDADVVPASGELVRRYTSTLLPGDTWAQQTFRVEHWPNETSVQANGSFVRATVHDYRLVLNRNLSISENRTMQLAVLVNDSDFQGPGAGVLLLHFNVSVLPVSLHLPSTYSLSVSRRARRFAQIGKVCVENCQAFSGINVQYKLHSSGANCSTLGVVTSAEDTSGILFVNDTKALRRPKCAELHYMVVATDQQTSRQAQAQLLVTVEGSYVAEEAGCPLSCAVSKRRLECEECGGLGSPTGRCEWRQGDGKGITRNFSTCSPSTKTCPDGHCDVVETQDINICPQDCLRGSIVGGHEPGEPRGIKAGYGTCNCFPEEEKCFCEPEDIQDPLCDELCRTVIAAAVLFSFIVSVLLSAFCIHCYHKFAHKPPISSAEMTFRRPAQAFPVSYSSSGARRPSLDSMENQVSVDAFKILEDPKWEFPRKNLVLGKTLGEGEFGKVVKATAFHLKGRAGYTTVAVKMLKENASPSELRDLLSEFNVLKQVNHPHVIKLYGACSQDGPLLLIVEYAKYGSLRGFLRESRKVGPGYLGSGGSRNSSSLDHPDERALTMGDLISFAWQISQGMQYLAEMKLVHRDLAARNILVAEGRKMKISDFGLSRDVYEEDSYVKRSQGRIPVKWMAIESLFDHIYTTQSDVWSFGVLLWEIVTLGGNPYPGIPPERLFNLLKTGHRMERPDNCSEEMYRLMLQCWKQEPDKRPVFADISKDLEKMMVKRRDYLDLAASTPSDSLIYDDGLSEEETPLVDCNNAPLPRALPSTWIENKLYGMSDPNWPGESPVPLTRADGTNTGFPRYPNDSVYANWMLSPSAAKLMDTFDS
SMILES,IC50 [1],IC50 (NIH3T3 [2]),IC50 (NIH3T3 [3]),IC50 (NIH3T3 [4]),Activity (NIH3T3 [5])
COc1cc2c3ccn(Cc4ccccc4)c(=O)c3n(C)c2cc1OC,> 0.6 µM,15.9 µM,–,–,–
COc1cc2[nH]c3c(=O)[nH]c(-c4ccccc4)cc3c2cc1OC,–,13.3 µM,–,–,–
COc1cc2[nH]c3c(c2cc1OC)C(c1ccc(O)cc1)=CCNC3=O,–,19.8 µM,–,–,–
Cn1c2ccccc2c2c(-c3ccc(O)cc3)c[nH]c(=O)c21,–,17.3 µM,> 30 µM,> 30 µM,–
COc1cc2c3c(-c4ccccc4)c[nH]c(=O)c3n(C)c2cc1OC,0.25 µM,3.3 µM,17.8 µM,13.8 µM,–
COc1cc2c3c(-c4cccc(O)c4)c[nH]c(=O)c3n(C)c2cc1OC,0.09 µM,3.2 µM,6.7 µM,6.1 µM,–
COc1cc2c3c(-c4ccc(O)cc4)c[nH]c(=O)c3n(Cc3ccccc3)c2cc1OC,–,7.5 µM,17.7 µM,–,–
COc1cc2c3c(n(C)c2cc1OC)C(=O)NCC=C3c1ccc(O)cc1,–,14.4 µM,–,–,–
COc1cc2c3c(-c4ccc(O)cc4)c[nH]c(=O)c3n(C)c2cc1OC,–,1.95 µM,7.2 µM,6.6 µM,Active
COc1cc2c3c(C)c[nH]c(=O)c3n(C)c2cc1OC,> 0.6 µM,5.6 µM,10.6 µM,–,–
COc1ccc(CN2CC=C(c3ccc(O)cc3)c3c(n(C)c4cc(OC)c(OC)cc34)C2=O)cc1,–,6.8 µM,–,–,–
COc1cc2[nH]c3c(=O)[nH]cc(-c4ccc(O)cc4)c3c2cc1OC,0.11 µM,4.7 µM,13.9 µM,13.5 µM,–
COc1cc2c3c(n(C)c2cc1OC)C(=O)N(C)CC=C3c1ccc(O)cc1,–,18.4 µM,–,–,–
COc1ccc2c(c1)c1c(-c3ccc(O)cc3)c[nH]c(=O)c1n2C,–,12.2 µM,25 µM,> 30 µM,–
COc1cc2c3c(n(C)c2cc1OC)C(=O)NCC=C3,–,7.8 µM,–,–,–
COc1cc2c3cc(-c4ccccc4)[nH]c(=O)c3n(C)c2cc1OC,–,34.4 µM,–,–,–
COc1ccc(C2=CCNC(=O)c3c2c2cc(OC)c(OC)cc2n3C)cc1,–,9.9 µM,–,–,–
COc1cc2c3c(n(C)c2cc1OC)C(=O)NCC=C3C,–,16.7 µM,–,–,–

# From ChEMBL document CHEMBL1151748, “Synthesis, modeling, and RET protein kinase inhibitory activity of 3- and 4-substituted beta-carbolin-1-ones” (J Med Chem, 2008)
